Data from ChEMBL document CHEMBL1143924, “Discovery of 2-amino-6-carboxamidobenzothiazoles as potent Lck inhibitors” (Bioorg Med Chem Lett, 2008).

What was measured:
Assay type in all cases: functional, cell-based
[1] = test system: BaF3; assay: Antiproliferative activity against Lck transformed mouse BaF3 cells after 48 hrs by luciferase assay; settings: BaF3, 48 h
Method in brief: (§1)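 BaF3 cells transformed with the named kinase, 25,000 cells per well, exposed to serial inhibitor dilutions or DMSO for 48 h. Luciferase expression, read by Bright-Glo luminescence, served as the measure of proliferation/survival.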

[2] = test system: Jurkat; assay: Inhibition of ant-CD3+CD28 antibodies induced IL2 promoter activity in human Jurkat cells after 5 hrs
Method in brief: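 Wells coated with anti-mouse IgG in sodium bicarbonate buffer, then loaded with OKT3 (mouse anti-human CD3) and mouse anti-human CD28 antibodies, then washed. Jurkat cells carrying IL-2 promoter-driven luciferase, 100,000 per well, incubated 5 h on the bound antibodies. Luciferase read-out by Bright-Glo.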

[3] = test system: Jurkat; assay: Inhibition of phorbol myristate acetate and ionomycin induced IL2 promoter activity in human Jurkat cells after 5 hrs
Method in brief: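 Jurkat IL-2 promoter-luciferase cells, 50,000 per well, stimulated with PMA plus ionomycin, added as an equal volume of solution containing PMA at 40 ng/mL (concentration before mixing). IL-2 promoter activity read as luciferase signal by Bright-Glo.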

[4] = test system: BaF3; assay: Antiproliferative activity against Lyn transformed mouse BaF3 cells; method in brief: as §1
[5] = test system: BaF3; assay: Antiproliferative activity against KDR transformed mouse BaF3 cells; method in brief: as §1
[6] = test system: BaF3; assay: Antiproliferative activity against FLT3 transformed mouse BaF3 cells; method in brief: as §1
[7] = test system: BaF3; assay: Antiproliferative activity against Alk transformed mouse BaF3 cells; method in brief: as §1
[8] = test system: BaF3; assay: Antiproliferative activity against JAK3 transformed mouse BaF3 cells; method in brief: as §1
[9] = test system: BaF3; assay: Antiproliferative activity against FGFR3 transformed mouse BaF3 cells; method in brief: as §1
[10] = test system: BaF3; assay: Antiproliferative activity against InsR transformed mouse BaF3 cells; method in brief: as §1
[11] = test system: BaF3; assay: Antiproliferative activity against Src transformed mouse BaF3 cells; method in brief: as §1
[12] = test system: BaF3; assay: Antiproliferative activity against Sky transformed mouse BaF3 cells; method in brief: as §1

IC50 [1] [nM] | Compound | further results
955 | Cc1ccc(NC(=O)c2cccc(C(F)(F)F)c2)cc1NC(=O)c1ccc2nc(N(C)C(=O)OC(C)(C)C)sc2c1 | 
36 | Cc1ccc(NC(=O)c2cccc(C(F)(F)F)c2)cc1NC(=O)c1ccc2nc(NC(=O)OC(C)(C)C)sc2c1 | 
30 | COC(=O)Nc1nc2ccc(C(=O)Nc3cc(NC(=O)c4cccc(C(F)(F)F)c4)ccc3C)cc2s1 | IC50 [2]: 36 nM; IC50 [3]: 851 nM
16 | Cc1ccc(NC(=O)c2cccc(C(F)(F)F)c2)cc1NC(=O)c1ccc2nc(NC(=O)NC3CCCC3)sc2c1 | IC50 [2]: 62 nM; IC50 [3]: 812 nM
81 | Cc1ccc(NC(=O)c2cccc(C(F)(F)F)c2)cc1NC(=O)c1ccc2nc(NCCCN(C)C)sc2c1 | 
8 | Cc1cc(Nc2nc3ccc(C(=O)Nc4cc(NC(=O)c5cccc(C(F)(F)F)c5)ccc4C)cc3s2)no1 | 
9 | CCNC(=O)Nc1nc2ccc(C(=O)Nc3cc(NC(=O)c4ccnc(C(C)(C)C)c4)ccc3C)cc2s1 | 
21 | CNC(=O)Nc1nc2ccc(C(=O)Nc3cc(NC(=O)c4cccc(C(F)(F)F)c4)ccc3C)cc2s1 | IC50 [4]: 94 nM; IC50 [5]: 1610 nM; IC50 [6]: 3140 nM; IC50 [7]: 1630 nM; IC50 [8]: 5010 nM; IC50 [9]: 1980 nM; IC50 [10]: 1280 nM; IC50 [11]: 301 nM; IC50 [12]: 1100 nM
8 | COCCOC(=O)Nc1nc2ccc(C(=O)Nc3cc(NC(=O)c4cccc(C(F)(F)F)c4)ccc3C)cc2s1 | IC50 [2]: 12 nM; IC50 [3]: 438 nM
30 | Cc1ccc(NC(=O)c2cccc(C(F)(F)F)c2)cc1NC(=O)c1ccc2nc(NC(=O)OC(C)C)sc2c1 | IC50 [4]: 268 nM; IC50 [5]: 3280 nM; IC50 [6]: > 10000 nM; IC50 [7]: 6110 nM; IC50 [8]: > 10000 nM; IC50 [9]: 12600 nM; IC50 [10]: 13500 nM; IC50 [11]: 517 nM; IC50 [12]: 2440 nM
7 | CCNC(=O)Nc1nc2ccc(C(=O)Nc3cc(NC(=O)c4cc(F)cc(C(F)(F)F)c4)ccc3C)cc2s1 | 
4 | Cc1ccc(NC(=O)c2cccc(C(F)(F)F)c2)cc1NC(=O)c1ccc2nc(Nc3cnccn3)sc2c1 | 
> 10000 | CCNC(=O)N(C)c1nc2ccc(C(=O)Nc3cc(NC(=O)c4cccc(C(F)(F)F)c4)ccc3C)cc2s1 | 
170 | Cc1ccc(NC(=O)c2cccc(C(F)(F)F)c2)cc1NC(=O)c1ccc2nc(N)sc2c1 | 
94 | Cc1ccc(NC(=O)c2cccc(C(F)(F)F)c2)cc1NC(=O)c1ccc2nc(NC(=O)Nc3ccccc3)sc2c1 | 
53 | Cc1cc(C)nc(Nc2nc3ccc(C(=O)Nc4cc(NC(=O)c5cccc(C(F)(F)F)c5)ccc4C)cc3s2)n1 | 

Second part, the compound before the results:

Compound | IC50 [1] [nM] | further results
CCNC(=O)Nc1nc2ccc(C(=O)Nc3cc(C(=O)Nc4cccc(C(F)(F)F)c4)ccc3C)cc2s1 | 118 | 
Cc1ccc(C(=O)Nc2cccc(C(F)(F)F)c2)cc1NC(=O)c1ccc2nc(NC(=O)NC3CCCC3)sc2c1 | 139 | 
Cc1ccc(NC(=O)c2cccc(C(F)(F)F)c2)cc1NC(=O)c1ccc2nc(NCCN3CCN(C)CC3)sc2c1 | 58 | 
COc1ccc(OC(=O)Nc2nc3ccc(C(=O)Nc4cc(NC(=O)c5cccc(C(F)(F)F)c5)ccc4C)cc3s2)cc1 | 131 | 
CCNC(=O)Nc1nc2ccc(C(=O)Nc3cc(NC(=O)c4cccc(C(F)(F)F)c4)ccc3C)cc2s1 | 16 | IC50 [2]: 44 nM; IC50 [3]: 373 nM
Cc1ccc(NC(=O)c2cccc(C(F)(F)F)c2)cc1NC(=O)c1ccc2nc(NC(=O)Nc3cccnc3)sc2c1 | 125 | 
CCNC(=O)Nc1nc2ccc(C(=O)Nc3cc(NC(=O)c4cccc(OC)c4)ccc3C)cc2s1 | 158 | 
Cc1ccc(NC(=O)c2cccc(C(F)(F)F)c2)cc1NC(=O)c1ccc2nc(NCCCN3CCOCC3)sc2c1 | 78 | 
CCNC(=O)Nc1nc2ccc(C(=O)Nc3cc(NC(=O)c4ccc(Cl)c(C(F)(F)F)c4)ccc3C)cc2s1 | 50 | 
CCNC(=O)Nc1nc2ccc(C(=O)Nc3cc(NC(=O)c4cccc(Cl)c4)ccc3C)cc2s1 | 104 | 
CCNC(=O)Nc1nc2ccc(C(=O)Nc3cc(NC(=O)c4cc(-n5cnc(C)c5)cc(C(F)(F)F)c4)ccc3C)cc2s1 | 15 | 
CCNC(=O)Nc1nc2ccc(C(=O)Nc3cc(NC(=O)c4cc(N5CCN(C)CC5)cc(C(F)(F)F)c4)ccc3C)cc2s1 | 19 | 
Cc1cc(Nc2nc3ccc(C(=O)Nc4cc(NC(=O)c5cccc(C(F)(F)F)c5)ccc4C)cc3s2)nc(C)n1 | 0.6 | 
Cc1cc(Br)c(NC(=O)c2cccc(C(F)(F)F)c2)cc1NC(=O)c1ccc2nc(NCCN3CCOCC3)sc2c1 | 2100 | 
CCNC(=O)Nc1nc2ccc(C(=O)Nc3cc(NC(=O)c4cccc(C)c4)ccc3C)cc2s1 | 112 | 
Cc1ccnc(Nc2nc3ccc(C(=O)Nc4cc(NC(=O)c5cccc(C(F)(F)F)c5)ccc4C)cc3s2)c1 | 16 | 
Cc1ccc(NC(=O)c2cccc(C(F)(F)F)c2)cc1NC(=O)c1ccc2nc(NC(=O)Oc3ccccc3)sc2c1 | 112 | 
CCNC(=O)Nc1nc2ccc(C(=O)Nc3cc(NC(=O)c4ccc(C(C)(C)C)s4)ccc3C)cc2s1 | 12 | 
